Measurements published in ChEMBL document CHEMBL1955829, “Synthesis and biological evaluation of 4β-sulphonamido and 4β-[(4'-sulphonamido)benzamide]podophyllotoxins as DNA topoisomerase-IIα and apoptosis inducing agents” (2012).
Activity calls are given as the source filed them. The rule behind the calls is not given here.

Key:
[1] = system: COLO 205; test: Induction of apoptosis in human COLO205 cells assessed as up-regulation of NF-kappaB at 4 uM after 24 hrs by Western blotting analysis; type: functional, cell-based
How it was run: (§1)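 Colo-205 cells treated 24 h at 4 µM and lysed in ice-cold RIPA with protease inhibitors and NaF. Protein measured by Bradford; 50 µg per lane run on 12% SDS-PAGE and transferred to PVDF. Membrane blocked 2 h, primary antibody (topo-IIα/β, p21, p16, pro-caspase-3, NF-kB p65) overnight at 4 °C, HRP secondary 1:2000 for 1 h, chemiluminescence detection; β-actin as loading control. Reduced procaspase-3 taken as caspase-3 activation.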

[2] = system: A2780; test: Growth inhibition of human A2780 cells after 48 hrs by sulforhodamine B assay; type: functional; conditions: A2780, 48 h
How it was run: (§2)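 Cells grown in DMEM with 10% FBS and 2 mM L-glutamine, plated at densities set by doubling time, and held 24 h before dosing. Exposure was 48 h to 0.1, 1, 10 and 100 µM in triplicate wells. Cells fixed with cold TCA (final 10%) 60 min at 4 °C and stained with 0.4% SRB 20 min. Bound dye eluted in 10 mM Tris base and read at 540 nm (690 nm reference). GI50 is the concentration giving 50% reduction in net protein gain versus control; values are the mean of three determinations.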

[3] = system: COLO 205; test: Up-regulation of topoisomerase 2alpha in human COLO205 cells at 4 uM after 24 hrs by Western blotting analysis in presence of HDAC inhibitor, trichostatin A; type: functional, cell-based
How it was run: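 Colo-205 cells exposed 24 h to test agent plus TSA, each at 4 µM. Western blot of lysates probed for topo-IIα, with β-actin as loading control.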

[4] = biological target: Serine-protein kinase ATM (Homo sapiens) (UniProt Q13315); test: Induction of ATM activation in human COLO205 cells at 4 uM after 24 hrs by ATM S1981 staining; type: cell-based; conditions: COLO 205
How it was run: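 Colo-205 cells on coverslips treated 24 h at 4 µM. Fixed in 4% paraformaldehyde, permeabilised with 0.2% Triton X-100, held in methanol overnight at 4 °C, and blocked with 1% BSA. Stained with anti-phospho-ATM (S1981) or anti-phospho-Chk1 (1:100) for 2 h at room temperature, then FITC anti-rabbit secondary for 1 h; DAPI/PI counterstain and confocal imaging.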

[5] = system: ZR-75-1; test: Growth inhibition of human ZR-75-1 cells after 48 hrs by sulforhodamine B assay; type: functional; conditions: ZR-75-1, 48 h; how it was run: as §2
[6] = system: COLO 205; test: Cytotoxicity against human COLO205 cells at 8 uM after 24 hrs by MTT assay; type: functional, cell-based
How it was run: (§3)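 Colo-205 cells plated at 10,000 per well, left overnight, then exposed 24 h at 2, 4 or 8 µM. MTT added for 2 h at 37 °C, formazan dissolved in extraction buffer, and optical density read at 570 nm against untreated cells.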

[7] = system: A549; test: Growth inhibition of human A549 cells after 48 hrs by sulforhodamine B assay; type: functional; conditions: A549, 48 h; how it was run: as §2
[8] = Growth inhibition of human DWD cells after 48 hrs by sulforhodamine B assay; type: functional; how it was run: as §2
[9] = biological target: DNA topoisomerase 2-alpha (Homo sapiens) (UniProt P11388); test: Inhibition of topoisomerase 2alpha in human in COLO205 cells assessed as induction of single-strand DNA breaks at 4 uM after 24 hrs by comet assay; type: cell-based; conditions: COLO 205
How it was run: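 Colo-205 cells treated 24 h at 4 µM. Electrophoresis 20 min at 40 V in 0.5% TBE pH 8. Slides stained with SYBR green 30 min and imaged by fluorescence microscopy at 20×.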

[10] = system: COLO 205; test: Cell cycle arrest in human COLO205 cells assessed as accumulation at S phase at 4 uM after 24 hrs by FACS analysis in presence of HDAC inhibitor, trichostatin A (reference value: 7.89%); type: functional
How it was run: (§4)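 Colo-205 cells seeded at […] per 60 mm dish and treated 24 h at 4 µM; TSA arm used TSA at 4 µM for 12 h. Cells trypsinised, fixed in ice-cold 70% ethanol 30 min at 4 °C, RNase 1 mg/mL 30 min at 37 °C, then propidium iodide/citrate/Triton stain. DNA content of 20,000 events read by flow cytometry; phase percentages from histograms.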

[11] = system: COLO 205; test: Induction of apoptosis in human COLO205 cells assessed as up-regulation of p21 at 4 uM after 24 hrs by Western blotting analysis; type: functional, cell-based; how it was run: as §1
[12] = system: COLO 205; test: Cell cycle arrest in human COLO205 cells assessed as accumulation at G0 phase at 4 uM after 24 hrs by FACS analysis in presence of HDAC inhibitor, trichostatin A (reference value: 4.06%); type: functional; how it was run: as §4
[13] = system: COLO 205; test: Growth inhibition of human COLO205 cells after 48 hrs by sulforhodamine B assay; type: functional; conditions: COLO 205, 48 h; how it was run: as §2
[14] = system: COLO 205; test: Cell cycle arrest in human COLO205 cells assessed as accumulation at G1 phase at 4 uM after 24 hrs by FACS analysis in presence of HDAC inhibitor, trichostatin A (reference value: 70.57%); type: functional; how it was run: as §4
[15] = system: COLO 205; test: Induction of apoptosis in human COLO205 cells assessed as increase in caspase 3 activation at 4 uM after 24 hrs by ELISA; type: functional, cell-based
[16] = system: COLO 205; test: Cell cycle arrest in human COLO205 cells assessed as accumulation at G2/M phase at 4 uM after 24 hrs by FACS analysis (reference value: 25.92%); type: functional; how it was run: as §4
[17] = system: COLO 205; test: Cell cycle arrest in human COLO205 cells assessed as accumulation at G1 phase at 4 uM after 24 hrs by FACS analysis (reference value: 60.89%); type: functional; how it was run: as §4
[18] = system: COLO 205; test: Induction of apoptosis in human COLO205 cells assessed as up-regulation of p16 at 4 uM after 24 hrs by Western blotting analysis; type: functional, cell-based; how it was run: as §1
[19] = system: HOP-62; test: Growth inhibition of human HOP62 cells after 48 hrs by sulforhodamine B assay; type: functional; conditions: HOP-62, 48 h; how it was run: as §2
[20] = biological target: DNA topoisomerase 2-alpha (Homo sapiens) (UniProt P11388); test: Inhibition of topoisomerase 2alpha using pBR322 DNA as substrate at 50 uM after 30 mins by gel electrophoresis
How it was run: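 Purified topo-IIα enzyme (4 U/µL) incubated with pBR322 plasmid DNA and compound at 50, 25 or 10 µM final, in fresh buffer containing ATP, KCl, MgCl2, DTT and Tris pH 8.0. Inhibition of DNA processing assessed on the resulting gel.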

[21] = system: MCF7; test: Growth inhibition of human MCF7 cells after 48 hrs by sulforhodamine B assay; type: functional; conditions: MCF7, 48 h; how it was run: as §2
[22] = system: COLO 205; test: Cytotoxicity against human COLO205 cells at 2 uM after 24 hrs by MTT assay; type: functional, cell-based; how it was run: as §3
[23] = system: COLO 205; test: Induction of apoptosis in human COLO205 cells assessed as increase in caspase 3 activation at 4 uM after 24 hrs by Western blotting analysis; type: functional, cell-based; how it was run: as §1
[24] = system: COLO 205; test: Cell cycle arrest in human COLO205 cells assessed as accumulation at G0 phase at 4 uM after 24 hrs by FACS analysis (reference value: 4.29%); type: functional; how it was run: as §4
[25] = system: COLO 205; test: Cell cycle arrest in human COLO205 cells assessed as accumulation at S phase at 4 uM after 24 hrs by FACS analysis (reference value: 8.91%); type: functional; how it was run: as §4

Sequence of DNA topoisomerase 2-alpha (Homo sapiens) (P11388 whole entry): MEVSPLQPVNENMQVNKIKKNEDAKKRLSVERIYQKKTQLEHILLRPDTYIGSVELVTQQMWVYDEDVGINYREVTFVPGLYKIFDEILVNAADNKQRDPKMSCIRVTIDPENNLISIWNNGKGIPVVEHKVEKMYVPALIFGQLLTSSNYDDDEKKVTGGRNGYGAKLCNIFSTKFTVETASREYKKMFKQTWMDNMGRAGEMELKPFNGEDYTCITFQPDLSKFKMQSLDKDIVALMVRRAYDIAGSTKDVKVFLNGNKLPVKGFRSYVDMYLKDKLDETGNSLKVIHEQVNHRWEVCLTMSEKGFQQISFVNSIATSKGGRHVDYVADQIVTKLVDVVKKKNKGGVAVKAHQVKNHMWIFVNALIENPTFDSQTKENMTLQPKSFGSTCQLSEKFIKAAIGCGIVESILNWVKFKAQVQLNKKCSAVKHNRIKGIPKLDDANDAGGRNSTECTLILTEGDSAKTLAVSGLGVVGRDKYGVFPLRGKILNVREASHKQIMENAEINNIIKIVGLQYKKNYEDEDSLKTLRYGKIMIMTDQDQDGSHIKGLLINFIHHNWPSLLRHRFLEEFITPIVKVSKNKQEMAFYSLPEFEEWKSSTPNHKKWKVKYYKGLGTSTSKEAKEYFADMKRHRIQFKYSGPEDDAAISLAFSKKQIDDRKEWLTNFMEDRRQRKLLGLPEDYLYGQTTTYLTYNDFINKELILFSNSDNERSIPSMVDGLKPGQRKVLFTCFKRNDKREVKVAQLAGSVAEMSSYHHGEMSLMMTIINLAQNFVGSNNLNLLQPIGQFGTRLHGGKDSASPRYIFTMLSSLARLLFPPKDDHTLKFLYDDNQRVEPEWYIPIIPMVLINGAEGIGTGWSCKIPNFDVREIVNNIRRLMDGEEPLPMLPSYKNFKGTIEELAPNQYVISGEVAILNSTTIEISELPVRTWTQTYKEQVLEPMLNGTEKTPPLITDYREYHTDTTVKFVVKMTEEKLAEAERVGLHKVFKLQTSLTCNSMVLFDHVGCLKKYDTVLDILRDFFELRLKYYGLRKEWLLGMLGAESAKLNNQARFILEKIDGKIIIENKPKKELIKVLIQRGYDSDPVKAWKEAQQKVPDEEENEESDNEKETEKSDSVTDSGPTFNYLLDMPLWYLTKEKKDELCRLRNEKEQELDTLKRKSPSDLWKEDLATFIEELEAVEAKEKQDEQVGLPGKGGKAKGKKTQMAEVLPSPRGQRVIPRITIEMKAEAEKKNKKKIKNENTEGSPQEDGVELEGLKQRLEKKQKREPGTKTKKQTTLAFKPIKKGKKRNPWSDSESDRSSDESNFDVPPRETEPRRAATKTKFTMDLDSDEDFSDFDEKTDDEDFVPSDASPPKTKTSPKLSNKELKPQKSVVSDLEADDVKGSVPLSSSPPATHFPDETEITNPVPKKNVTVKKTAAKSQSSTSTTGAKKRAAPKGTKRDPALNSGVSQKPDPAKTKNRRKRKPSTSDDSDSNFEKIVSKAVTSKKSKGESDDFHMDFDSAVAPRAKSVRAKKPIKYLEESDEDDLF
Sequence of Serine-protein kinase ATM (Homo sapiens) (Q13315 whole entry): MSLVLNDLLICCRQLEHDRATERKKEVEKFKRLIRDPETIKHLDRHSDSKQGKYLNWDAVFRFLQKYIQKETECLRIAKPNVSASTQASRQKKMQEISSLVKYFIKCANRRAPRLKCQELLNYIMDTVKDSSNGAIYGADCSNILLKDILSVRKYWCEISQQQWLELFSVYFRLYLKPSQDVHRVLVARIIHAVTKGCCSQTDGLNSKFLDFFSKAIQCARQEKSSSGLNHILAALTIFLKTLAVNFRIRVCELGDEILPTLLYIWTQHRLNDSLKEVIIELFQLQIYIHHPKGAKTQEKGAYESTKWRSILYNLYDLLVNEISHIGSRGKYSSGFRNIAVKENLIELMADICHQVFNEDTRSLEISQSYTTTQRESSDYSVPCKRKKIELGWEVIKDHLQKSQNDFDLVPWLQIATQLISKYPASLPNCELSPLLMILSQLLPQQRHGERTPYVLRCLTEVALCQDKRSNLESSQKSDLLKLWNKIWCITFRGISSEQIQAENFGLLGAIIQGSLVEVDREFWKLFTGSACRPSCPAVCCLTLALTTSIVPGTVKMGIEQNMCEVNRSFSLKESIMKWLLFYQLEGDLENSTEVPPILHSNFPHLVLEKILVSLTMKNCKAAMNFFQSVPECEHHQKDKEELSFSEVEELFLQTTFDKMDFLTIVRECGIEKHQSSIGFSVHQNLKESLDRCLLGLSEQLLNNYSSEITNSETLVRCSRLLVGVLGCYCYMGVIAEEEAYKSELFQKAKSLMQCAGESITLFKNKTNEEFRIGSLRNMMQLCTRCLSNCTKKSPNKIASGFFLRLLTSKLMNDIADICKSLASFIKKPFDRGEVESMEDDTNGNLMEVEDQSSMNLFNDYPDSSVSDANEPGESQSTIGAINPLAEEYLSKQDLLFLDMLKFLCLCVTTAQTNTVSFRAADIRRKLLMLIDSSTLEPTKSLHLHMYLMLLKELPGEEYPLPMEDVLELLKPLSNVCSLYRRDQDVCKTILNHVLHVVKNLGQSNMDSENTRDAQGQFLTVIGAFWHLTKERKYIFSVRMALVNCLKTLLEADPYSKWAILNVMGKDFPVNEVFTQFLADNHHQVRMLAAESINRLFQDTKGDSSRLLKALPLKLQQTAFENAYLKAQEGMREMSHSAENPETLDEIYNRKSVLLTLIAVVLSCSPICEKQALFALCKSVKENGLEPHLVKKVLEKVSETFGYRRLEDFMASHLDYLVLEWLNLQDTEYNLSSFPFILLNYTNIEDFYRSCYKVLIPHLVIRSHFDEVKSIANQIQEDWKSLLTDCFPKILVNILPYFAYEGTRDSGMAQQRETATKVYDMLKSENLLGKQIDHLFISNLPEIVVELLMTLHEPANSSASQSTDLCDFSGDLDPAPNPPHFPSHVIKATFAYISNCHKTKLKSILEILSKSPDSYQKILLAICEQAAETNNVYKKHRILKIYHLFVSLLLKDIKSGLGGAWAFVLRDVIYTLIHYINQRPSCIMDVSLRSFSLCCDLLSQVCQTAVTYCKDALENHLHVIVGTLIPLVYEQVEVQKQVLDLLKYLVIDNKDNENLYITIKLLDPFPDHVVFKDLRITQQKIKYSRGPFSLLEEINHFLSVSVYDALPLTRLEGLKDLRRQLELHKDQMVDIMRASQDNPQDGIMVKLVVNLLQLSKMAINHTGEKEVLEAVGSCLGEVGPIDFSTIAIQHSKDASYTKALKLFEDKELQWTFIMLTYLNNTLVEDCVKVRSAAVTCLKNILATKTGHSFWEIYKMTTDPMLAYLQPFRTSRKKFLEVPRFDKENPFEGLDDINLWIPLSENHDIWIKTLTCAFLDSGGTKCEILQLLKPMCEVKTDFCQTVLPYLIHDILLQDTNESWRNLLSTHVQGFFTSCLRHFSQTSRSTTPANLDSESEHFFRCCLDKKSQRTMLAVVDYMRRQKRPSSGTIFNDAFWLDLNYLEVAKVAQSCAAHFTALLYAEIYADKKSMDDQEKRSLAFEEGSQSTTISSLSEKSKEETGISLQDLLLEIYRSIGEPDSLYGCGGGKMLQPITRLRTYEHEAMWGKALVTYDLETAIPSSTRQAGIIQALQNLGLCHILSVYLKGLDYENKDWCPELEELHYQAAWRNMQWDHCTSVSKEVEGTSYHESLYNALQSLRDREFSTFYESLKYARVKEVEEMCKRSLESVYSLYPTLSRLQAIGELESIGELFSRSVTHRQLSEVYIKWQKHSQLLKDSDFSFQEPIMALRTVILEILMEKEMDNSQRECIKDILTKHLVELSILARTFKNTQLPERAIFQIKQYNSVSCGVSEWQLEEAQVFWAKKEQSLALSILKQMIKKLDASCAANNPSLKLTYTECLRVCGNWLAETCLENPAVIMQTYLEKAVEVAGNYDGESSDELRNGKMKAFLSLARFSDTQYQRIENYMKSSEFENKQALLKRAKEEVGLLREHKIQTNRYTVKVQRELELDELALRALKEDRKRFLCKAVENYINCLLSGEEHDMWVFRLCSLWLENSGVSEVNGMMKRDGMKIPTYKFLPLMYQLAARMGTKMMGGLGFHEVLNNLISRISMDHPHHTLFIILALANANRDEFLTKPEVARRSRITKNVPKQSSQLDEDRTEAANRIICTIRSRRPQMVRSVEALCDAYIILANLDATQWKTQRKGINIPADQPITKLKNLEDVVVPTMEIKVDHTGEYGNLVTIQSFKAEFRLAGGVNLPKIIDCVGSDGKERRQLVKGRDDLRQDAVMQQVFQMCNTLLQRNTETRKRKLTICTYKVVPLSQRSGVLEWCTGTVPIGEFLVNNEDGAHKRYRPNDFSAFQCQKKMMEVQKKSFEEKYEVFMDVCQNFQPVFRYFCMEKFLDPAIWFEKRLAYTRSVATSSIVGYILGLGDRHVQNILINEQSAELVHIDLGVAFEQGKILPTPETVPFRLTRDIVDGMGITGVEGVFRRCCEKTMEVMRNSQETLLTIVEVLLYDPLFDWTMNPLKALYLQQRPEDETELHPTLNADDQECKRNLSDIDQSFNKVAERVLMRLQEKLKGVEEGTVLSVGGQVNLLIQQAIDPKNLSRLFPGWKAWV

Row | SMILES | Activity [1] | GI50 [2] | Activity [3] | Activity [4] | GI50 [5] | Activity [6] | GI50 [7] | GI50 [8] | inhibition [9] | Activity [10] | Activity [11] | Activity [12] | GI50 [13] | Activity [14] | Activity [15] | Percentage of cells in G2/M phase [16] | Activity [17] | Activity [18] | GI50 [19] | inhibition [20] | other results
1 | COc1cc([C@@H]2c3cc4c(cc3[C@@H](O[C@@H]3O[C@@H]5CO[C@@H](C)O[C@H]5[C@H](O)[C@H]3O)[C@H]3COC(=O)[C@H]23)OCO4)cc(OC)c1O [ETOPOSIDE] | Active | 1310 nM | Active | Active | 200 nM | Active | 3080 nM | 620 nM | Active | 8.55% | Active | 56.29% | 130 nM | 21.74% | Active | 74.27% | 12.82% | Active | 800 nM | Active | GI50 [21]: 2110 nM; Activity [22]: Active; Activity [23]: Active; Activity [24]: 5.95%; Percentage of cells in S phase [25]: 6.97%
2 | COC(=O)c1sccc1S(=O)(=O)N[C@@H]1c2cc3c(cc2[C@@H](c2cc(OC)c(OC)c(OC)c2)[C@H]2C(=O)OC[C@@H]21)OCO3 | Active | 50 nM | Active | Active | 60 nM | Active | 150 nM | 40 nM | 60% | 7.85% | Active | 57.43% | 40 nM | 18.8% | Active | 40.57% | 27.43% | Active | 40 nM | Active | GI50 [21]: 180 nM; Activity [22]: Active; Activity [23]: Active; Activity [24]: 23.94%; Percentage of cells in S phase [25]: 8.16%
